Results published in ChEMBL document CHEMBL1629542, “Epigallocatechin gallate inactivates clinical isolates of herpes simplex virus” (Antimicrob Agents Chemother, 2008).
Active and inactive are the calls of the source. No cut-off for these calls is given here.

How the values were obtained:
Human alphaherpesvirus 1 [1] = assay: Antiviral activity against Human herpesvirus 1 isolate P42 infected in African green monkey vero cells assessed as reduction in viral titer at 100 uM; assay type: functional, organism-based
Procedure, shortened: (§1)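 Laboratory HSV-1 F1 or patient-swab HSV-1 isolates were prepared as clarified Vero supernatants. They were incubated 1 h with a range of EGCG concentrations in RPMI 1640/1% FCS at pH 7.4. Titres were determined on Vero cells by 5-day CPE endpoint (Reed-Muench). IC99 was read graphically as 99% titre drop from untreated; mean ± SD, three experiments.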

Human alphaherpesvirus 2 [2] = assay: Antiviral activity against Human herpesvirus 2 isolate P11 infected in African green monkey CV1 cells assessed as log reduction in viral titer at 100 uM within 10 mins; assay type: functional, CV-1
Procedure, shortened: (§2)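 HSV-2 clinical isolates from clarified CV-1 supernatants were held with 100 μM EGCG for timed intervals, from 10 min onward. Surviving virus was titrated on CV-1 cells by 10-fold dilution and 5-day CPE scoring, with TCID50 by Reed-Muench. Values are mean ± SD, three experiments.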

Human alphaherpesvirus 2 [3] = assay: Antiviral activity against Human herpesvirus 2 isolate P12 infected in African green monkey CV1 cells assessed as log reduction in viral titer at 100 uM within 10 mins; assay type: functional, CV-1; procedure, shortened: as §2
Human alphaherpesvirus 2 [4] = assay: Antiviral activity against Human herpesvirus 2 isolate P22 infected in African green monkey CV1 cells assessed as log reduction in viral titer at 100 uM within 10 mins; assay type: functional, CV-1
Procedure, shortened: (§3)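 Time course: clarified CV-1 supernatant of HSV-2 (clinical isolates or strain 333) was exposed to 100 μM EGCG for increasing times. It was then titrated by tenfold dilution on CV-1 cells, three wells per dilution, for 5 days at 37°C with CPE read-out. Reed-Muench TCID50 was compared with the untreated titer. Mean of three separate experiments.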

Human alphaherpesvirus 2 [5] = assay: Antiviral activity against Human herpesvirus 2 isolate P27 infected in African green monkey CV1 cells assessed as log reduction in viral titer at 100 uM within 10 mins; assay type: functional, CV-1; procedure, shortened: as §3
Human alphaherpesvirus 1 [6] = assay: Antiviral activity against Human herpesvirus 1 isolate P15 infected in African green monkey vero cells assessed as log reduction in viral titer at 100 uM after 40 to 60 mins; assay type: functional
Procedure, shortened: (§4)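 In the time course, HSV-1 clinical isolates (clarified Vero supernatants) were exposed to 100 μM EGCG for varying times up to 60 min. Residual infectivity was then titrated on Vero cells by 5-day CPE endpoint with Reed-Muench calculation. Mean ± SD of three separate experiments.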

Human alphaherpesvirus 1 [7] = assay: Antiviral activity against Human herpesvirus 1 isolate P15 infected in African green monkey vero cells assessed as log reduction in viral titer at 100 uM after 30 mins; assay type: functional; procedure, shortened: as §4
Human alphaherpesvirus 1 [8] = assay: Antiviral activity against Human herpesvirus 1 isolate P25 infected in African green monkey vero cells assessed as log reduction in viral titer at 100 uM after 30 mins; assay type: functional; procedure, shortened: as §4
Human alphaherpesvirus 1 [9] = assay: Antiviral activity against Human herpesvirus 1 isolate P56 infected in African green monkey vero cells assessed as log reduction in viral titer at 100 uM after 30 mins; assay type: functional; procedure, shortened: as §4
Human alphaherpesvirus 1 [10] = assay: Antiviral activity against Human herpesvirus 1 isolate P56 infected in African green monkey vero cells assessed as log reduction in viral titer at 100 uM within 20 mins; assay type: functional; procedure, shortened: as §4
Human alphaherpesvirus 2 [11] = assay: Antiviral activity against Human herpesvirus 2 strain 333 infected in African green monkey CV-1 cells assessed as log reduction in viral titer at 100 uM after 20 mins; assay type: functional; procedure, shortened: as §3
Human alphaherpesvirus 1 [12] = assay: Binding affinity to Envelope glycoprotein B in Human herpesvirus 1 F1 assessed as macromolecular complex formation by SDS-PAGE
Procedure, shortened: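 Purified HSV-1 gB or gD (500 to 700 μg/ml) was incubated with EGCG (250 μg/ml; 545 μM) in 0.1 M potassium phosphate, pH 7.0, at 35°C for 24 h. Products were denatured at 50°C for 15 min in sample buffer and run on 6.5% SDS-PAGE. Bands were stained with Coomassie blue to detect higher-molecular-weight complexes.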

Human alphaherpesvirus 1 [13] = assay: Antiviral activity against Human herpesvirus 1 isolate P32 infected in African green monkey vero cells assessed as reduction in viral titer; assay type: functional, organism-based; settings: Human alphaherpesvirus 1, isolate P32, Vero; procedure, shortened: as §1
Human alphaherpesvirus 1 [14] = assay: Antiviral activity against Human herpesvirus 1 isolate P38 infected in African green monkey vero cells assessed as reduction in viral titer; assay type: functional, organism-based; settings: Human alphaherpesvirus 1, isolate P38, Vero; procedure, shortened: as §1
Human alphaherpesvirus 1 [15] = assay: Antiviral activity against Human herpesvirus 1 F1 infected in African green monkey vero cells assessed as reduction in viral titer; assay type: functional, organism-based; settings: Human alphaherpesvirus 1, F1, Vero; procedure, shortened: as §1
Human alphaherpesvirus 1 [16] = assay: Antiviral activity against Human herpesvirus 1 isolate P56 infected in African green monkey vero cells assessed as log reduction in viral titer at 50 uM; assay type: functional; procedure, shortened: as §1
Human alphaherpesvirus 1 [17] = assay: Antiviral activity against Human herpesvirus 1 isolate P15 infected in African green monkey vero cells assessed as reduction in viral titer at 100 uM; assay type: functional, organism-based; procedure, shortened: as §1
Human alphaherpesvirus 2 [18] = assay: Antiviral activity against Human herpesvirus 2 strain 333 infected in African green monkey CV1 cells assessed as log reduction in viral titer at 100 uM; assay type: functional, CV-1
Procedure, shortened: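 Lab strain HSV-2 333 was grown and titrated either in CV-1 cells or in Vero cells. Virus was incubated with 100 μM EGCG for 60 min, then titrated as tenfold dilutions for 5 days at 37°C with CPE scoring. Reed-Muench TCID50 of treated versus control virus gave the titer decrease. Mean of three experiments.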

Human alphaherpesvirus 2 [19] = assay: Antiviral activity against Human herpesvirus 2 isolate P11 infected in African green monkey CV1 cells assessed as log reduction in viral titer at 12.5 uM; assay type: functional, CV-1
Procedure, shortened: (§5)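 HSV-2 patient-swab isolates were grown as clarified CV-1 supernatants and incubated 1 h with a range of EGCG concentrations (RPMI 1640/1% FCS, pH 7.4). They were titrated on CV-1 cells from 10-fold dilutions by 5-day CPE at 37°C, with Reed-Muench TCID50. IC99 was derived graphically as 99% reduction from zero-drug titre; mean ± SD, three experiments.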

Human alphaherpesvirus 2 [20] = assay: Antiviral activity against Human herpesvirus 2 isolate P12 infected in African green monkey CV1 cells assessed as log reduction in viral titer at 12.5 uM; assay type: functional, CV-1; procedure, shortened: as §5
Human alphaherpesvirus 2 [21] = assay: Antiviral activity against Human herpesvirus 2 isolate P47 infected in African green monkey CV1 cells assessed as log reduction in viral titer at 12.5 uM; assay type: functional, CV-1
Procedure, shortened: (§6)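 HSV-2 (clinical swab isolates or strain 333) was grown in CV-1 cells and used as clarified supernatant. Virus was exposed to graded EGCG for 1 h in RPMI 1640 with 1% FCS, pH 7.4. Tenfold dilutions were titrated on CV-1 cells, three wells each, 5 days at 37°C, scoring CPE. TCID50 was calculated by Reed-Muench. IC99 was read graphically as 99% titer drop from the zero-concentration titer. Mean of three experiments.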

Human alphaherpesvirus 2 [22] = assay: Antiviral activity against Human herpesvirus 2 isolate P12 infected in African green monkey CV1 cells; assay type: functional, organism-based; settings: Human alphaherpesvirus 2, isolate P12, CV-1; procedure, shortened: as §5
Human alphaherpesvirus 2 [23] = assay: Antiviral activity against Human herpesvirus 2 isolate P47 infected in African green monkey CV1 cells; assay type: functional, organism-based; settings: Human alphaherpesvirus 2, isolate P47, CV-1; procedure, shortened: as §6
Human alphaherpesvirus 2 [24] = assay: Antiviral activity against Human herpesvirus 2 isolate P11 infected in African green monkey CV1 cells assessed as log reduction viral titer at 50 uM; assay type: functional, CV-1; procedure, shortened: as §5
Human alphaherpesvirus 1 [25] = assay: Antiviral activity against Human herpesvirus 1 isolate P25 infected in African green monkey vero cells assessed as log reduction in viral titer at 50 uM; assay type: functional; procedure, shortened: as §1
Human alphaherpesvirus 1 [26] = assay: Antiviral activity against Human herpesvirus 1 isolate P32 infected in African green monkey vero cells assessed as log reduction in viral titer at 50 uM; assay type: functional; procedure, shortened: as §1

## O=C(O[C@@H]1Cc2c(O)cc(O)cc2O[C@@H]1c1cc(O)c(O)c(O)c1)c1cc(O)c(O)c(O)c1 [EPIGALOCATECHIN GALLATE]
Human alphaherpesvirus 1 [1]
  Activity: Active
Human alphaherpesvirus 2 [2]
  FC: 2
Human alphaherpesvirus 2 [3]
  FC: 2
Human alphaherpesvirus 2 [4]
  FC: 2
Human alphaherpesvirus 2 [5]
  FC: 2
Human alphaherpesvirus 1 [6]
  FC: 3
Human alphaherpesvirus 1 [7]
  FC: 2
Human alphaherpesvirus 1 [8]
  FC: 2
Human alphaherpesvirus 1 [9]
  FC: 2
Human alphaherpesvirus 1 [10]
  FC: 3
Human alphaherpesvirus 2 [11]
  FC: >=3
Human alphaherpesvirus 1 [12]
  Activity: Active
Human alphaherpesvirus 1 [13]
  IC99: 16 µM
Human alphaherpesvirus 1 [14]
  IC99: 48.2 µM
Human alphaherpesvirus 1 [15]
  IC99: 72.3 µM
Human alphaherpesvirus 1 [16]
  FC: 2
Human alphaherpesvirus 1 [17]
  Activity: Active
Human alphaherpesvirus 2 [18]
  FC: 4
Human alphaherpesvirus 2 [19]
  FC: >=2
Human alphaherpesvirus 2 [20]
  FC: >=2
Human alphaherpesvirus 2 [21]
  FC: >=2
Human alphaherpesvirus 2 [22]
  IC99: 12.5 µM
Human alphaherpesvirus 2 [23]
  IC99: 12.5 µM
Human alphaherpesvirus 2 [24]
  FC: >4
Human alphaherpesvirus 1 [25]
  FC: 2
Human alphaherpesvirus 1 [26]
  FC: 2
